Laboratory results reported in article PMC3149845 (The Journal of neuroscience : the official journal of the …, 2011).

Target: T1, smTas1R2/hTas1R3 (Saimiri sciureus, UniProt A3QP08)
T1 sequence (A3QP08 20-834): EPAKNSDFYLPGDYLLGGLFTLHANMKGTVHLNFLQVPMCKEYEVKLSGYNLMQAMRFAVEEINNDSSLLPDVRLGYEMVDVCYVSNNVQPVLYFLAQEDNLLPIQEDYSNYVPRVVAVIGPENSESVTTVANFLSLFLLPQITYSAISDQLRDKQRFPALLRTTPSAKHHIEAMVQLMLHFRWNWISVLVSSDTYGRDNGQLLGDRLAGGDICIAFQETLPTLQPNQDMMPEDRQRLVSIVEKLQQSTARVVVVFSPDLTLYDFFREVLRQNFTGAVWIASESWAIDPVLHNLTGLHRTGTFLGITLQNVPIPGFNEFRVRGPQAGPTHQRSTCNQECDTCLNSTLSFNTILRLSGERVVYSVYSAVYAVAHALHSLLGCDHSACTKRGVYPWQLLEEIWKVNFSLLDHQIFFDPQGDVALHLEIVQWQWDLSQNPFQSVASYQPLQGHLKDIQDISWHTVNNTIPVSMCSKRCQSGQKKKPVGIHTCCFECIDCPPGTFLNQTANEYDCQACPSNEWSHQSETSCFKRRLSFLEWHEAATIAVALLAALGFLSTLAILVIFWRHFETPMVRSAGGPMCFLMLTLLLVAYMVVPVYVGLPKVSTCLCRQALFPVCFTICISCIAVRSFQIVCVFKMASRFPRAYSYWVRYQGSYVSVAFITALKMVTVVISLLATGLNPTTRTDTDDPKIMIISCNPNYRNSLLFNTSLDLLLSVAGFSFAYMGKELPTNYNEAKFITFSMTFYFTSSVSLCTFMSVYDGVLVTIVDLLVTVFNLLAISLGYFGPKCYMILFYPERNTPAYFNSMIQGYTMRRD
T1 sequence (Q7RTX0 21-852 partner): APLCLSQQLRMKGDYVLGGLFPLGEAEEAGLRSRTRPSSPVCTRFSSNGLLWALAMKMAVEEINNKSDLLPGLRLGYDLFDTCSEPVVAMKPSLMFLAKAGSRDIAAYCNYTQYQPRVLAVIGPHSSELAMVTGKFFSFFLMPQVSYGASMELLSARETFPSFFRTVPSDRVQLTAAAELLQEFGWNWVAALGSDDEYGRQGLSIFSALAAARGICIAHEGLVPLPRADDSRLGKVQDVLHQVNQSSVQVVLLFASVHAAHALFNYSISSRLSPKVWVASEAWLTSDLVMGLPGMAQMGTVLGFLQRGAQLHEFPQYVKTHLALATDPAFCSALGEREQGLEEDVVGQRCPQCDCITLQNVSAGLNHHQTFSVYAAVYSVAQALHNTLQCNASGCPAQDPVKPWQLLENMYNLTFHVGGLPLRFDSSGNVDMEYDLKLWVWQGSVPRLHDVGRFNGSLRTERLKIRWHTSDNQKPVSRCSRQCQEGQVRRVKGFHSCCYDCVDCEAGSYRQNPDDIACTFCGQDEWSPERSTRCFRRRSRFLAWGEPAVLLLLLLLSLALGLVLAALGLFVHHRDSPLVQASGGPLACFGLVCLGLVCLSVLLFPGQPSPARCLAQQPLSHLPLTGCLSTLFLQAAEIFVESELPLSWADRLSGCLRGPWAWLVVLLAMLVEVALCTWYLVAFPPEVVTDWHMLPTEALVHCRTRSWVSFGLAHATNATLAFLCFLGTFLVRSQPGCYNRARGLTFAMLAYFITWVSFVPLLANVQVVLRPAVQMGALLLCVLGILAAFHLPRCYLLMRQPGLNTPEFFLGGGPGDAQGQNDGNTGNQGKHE
Experiment: Ca2+ mobilization, mismatched receptor
Assay type: cell-based, human/squirrel monkey
Conditions: aspartame 10mM, neotame 1mM, sucralose 2 mM, D-tryptophan 5mM, sucrose 150mM
Method in brief: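 HEK293E cells grown at 37°C in Opti-MEM with 5% FBS and seeded at 50,000/well. Cells co-lipofected with Tas1R plasmids and Gα16-gust44 (0.06 μg each per well); medium changed at 20 h, assayed 24 h later. Cells loaded 1 h with Fluo-4 AM in HEPES-buffered HBSS. Tastant added at 30 s; fluorescence (ex 488/em 525 nm) read every 2 s for 150 s more. ΔF/F normalised to human receptor maximal sucralose response; mean ± SEM, three independent experiments.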

## OC[C@H]1O[C@H](O[C@]2(CCl)O[C@H](CCl)[C@@H](O)[C@@H]2O)[C@H](O)[C@@H](O)[C@H]1Cl [sucralose]
  calcium response to sweetener: remained intact or reduced
